For one test, the system named is U-937. In words: In vitro inhibitory concentration required to inhibit the growth of U937 cells was determined by mitotic block reversibility assay. In kind it is functional. Particulars: Homo sapiens. The essentials: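 Reversibility assay in human histiocytic lymphoma U937 cells. After drug washout, flow cytometry scored whether a complete mitotic block was still maintained 10 h later.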

Another test relates to DLD-1. The experiment in a line: In vitro inhibitory concentration required to inhibit the growth of DLD-1 cells under continuous exposure conditions for 3-4 days. Type of test: functional, cell-based. The conditions noted are these: Homo sapiens. The method, boiled down: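 Human colon cancer DLD-1 cells were exposed to compound continuously for 3–4 days and growth inhibition was measured. IC50 is given ± SEM, with n the number of experiments.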

A further test has as its system P388. The experiment in a line: Fold resistance calculated as the inhibition concentration ratio between retrovirally transformed P388/VMDRC.04 and parental P388 cells. In kind it is functional. The method, boiled down: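 P-glycoprotein-mediated efflux assessed in murine P388/VMDRC.04, a retrovirally transformed multidrug-resistant subline of P388/S leukemia cells, alongside parental P388 cells. Growth inhibition IC50 was measured in each line. Fold resistance is the IC50 ratio of P388/VMDRC.04 to parental P388.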

`C=C1C[C@@H]2CC[C@@]34C[C@@H]5O[C@@H]6C(O[C@H]7CC[C@H](CC(=O)O[C@@H]8[C@@H](OC)[C@H](O)[C@H](CCOC)O[C@H]8C[C@H]8O[C@@H](CC[C@@H]1O2)C[C@@H](C)C8=C)O[C@@H]7[C@@H]6O3)[C@H]5O4` showed an IC99 in the test with U-937 greater than 1 µM. In the test with DLD-1, this compound came in with an IC50 of 1.8 nM. Also, the FR in the test on P388 is reported as 1.6.
On the same counts, the results for `C=C1C[C@@H]2CC[C@@]34C[C@@H]5O[C@@H]6C(O[C@H]7CC[C@H](CC(=O)O[C@@H]8[C@@H](OC)[C@@H](O)[C@@H](CC(O)CO)O[C@H]8C[C@H]8O[C@@H](CC[C@@H]1O2)C[C@@H](C)C8=C)O[C@@H]7[C@@H]6O3)[C@H]5O4` (some centres not stated) are 0.065 µM, 12 nM and 20.
On the same counts, the results for `C=C1C[C@@H]2CC[C@@]34C[C@@H]5O[C@@H]6C(O[C@H]7CC[C@H](CC(=O)O[C@@H]8[C@@H](OC)[C@@H](O)[C@H](CC(O)CO)O[C@H]8C[C@H]8O[C@@H](CC[C@@H]1O2)C[C@@H](C)C8=C)O[C@@H]7[C@@H]6O3)[C@H]5O4` (some centres not stated) are 0.053 µM, 19 nM and 23.
On the same counts, the results for `C=C1C[C@@H]2CC[C@@]34C[C@@H]5O[C@@H]6C(O[C@H]7CC[C@H](CC(=O)O[C@@H]8[C@@H](OC)[C@@H](O)[C@H](CO)O[C@H]8C[C@H]8O[C@@H](CC[C@@H]1O2)C[C@@H](C)C8=C)O[C@@H]7[C@@H]6O3)[C@H]5O4` are 0.065 µM, 2 nM and 13.

In general, IC99 refers to the point of the concentration-response curve where the effect stands at 99%. What is called IC50 is the point on the concentration scale where inhibition reaches its midpoint.

The record behind these values is ChEMBL document CHEMBL1138022, “Structurally simplified macrolactone analogues of halichondrin B” (Bioorg Med Chem Lett, 2004).
